For data set [1], the target named is T1, Fatty-acid amide hydrolase 1 (Homo sapiens, UniProt O00519).
T1 sequence (O00519 whole entry): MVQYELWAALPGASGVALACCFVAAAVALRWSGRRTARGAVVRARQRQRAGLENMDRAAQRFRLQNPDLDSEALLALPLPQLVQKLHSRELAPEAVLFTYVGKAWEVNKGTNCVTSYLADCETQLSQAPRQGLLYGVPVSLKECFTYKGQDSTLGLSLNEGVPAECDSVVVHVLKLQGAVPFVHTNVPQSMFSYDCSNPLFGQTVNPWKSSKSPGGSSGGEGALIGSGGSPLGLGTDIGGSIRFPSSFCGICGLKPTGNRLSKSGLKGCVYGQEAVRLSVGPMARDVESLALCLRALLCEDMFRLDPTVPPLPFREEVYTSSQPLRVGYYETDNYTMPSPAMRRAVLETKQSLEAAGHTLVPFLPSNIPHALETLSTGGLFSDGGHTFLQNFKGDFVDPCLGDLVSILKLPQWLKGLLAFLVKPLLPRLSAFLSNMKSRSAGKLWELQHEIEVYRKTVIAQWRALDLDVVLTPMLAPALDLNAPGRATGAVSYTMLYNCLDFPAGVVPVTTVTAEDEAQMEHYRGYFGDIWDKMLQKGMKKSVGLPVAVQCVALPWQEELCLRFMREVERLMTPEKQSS
Description: Inhibitory concentration against Fatty-acid amide hydrolase (FAAH) at pH 9.0. In short, it runs like this: (§1)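 Hydrolysis of ¹⁴C-oleamide to oleic acid was followed over 30 s to 15 min. Product was extracted, separated by TLC and quantified by scintillation counting.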

Data set [2] addresses T1, Fatty-acid amide hydrolase 1. Briefly: Compound was tested for inhibitory potency against Fatty-acid amide hydrolase (FAAH) at pH 9.0. In short, it runs like this:
as §1

Data set [3] has the same target. Briefly: Concentration required to inhibit fatty acid amide hydrolase (FAAH) at pH 7.0. The essentials: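 Performed at pH 7.0 with solubilized liver plasma membrane extract as the FAAH source. ¹⁴C-oleamide breakdown to oleic acid was measured by extraction, TLC separation and scintillation counting. Reaction progress was monitored from 10 min to 1 h, and only IC50 values were derived.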

Data set [4] in a line: Acid dissociation constant value for the compound was determined. In kind it is ADME.
Data set [5] has as its target T1, Fatty-acid amide hydrolase 1. Description: Concentration required to inhibit Fatty-acid amide hydrolase (FAAH) at pH 7.0. The essentials: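 FAAH from solubilized liver plasma membrane extract, assayed at 20-22 °C at pH 7.0. Per the general assay footnote, the reaction buffer contained Tris, EDTA, glycerol and Triton X-100. Read-out was ¹⁴C-oleamide hydrolysis to oleic acid, followed by extraction, TLC separation and scintillation counting. Reaction time courses ran 10 min to 1 h. Only IC50 values are reported at this pH.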

A value given as a limit tells only on which side of the number the result lay.

Consider `CCCCCC[C@@H](C)OC(=O)CC(O)CBr` (stereo partly drawn), for which the concentration for half-maximal inhibition (IC50) in data set [1] was above 100 µM.

Regarding `CCCCCC[C@H](C)OC(=O)CC(=O)CBr`, the IC50 in data set [1] was 4 µM. For the same compound, the inhibitory constant (Ki) in data set [2] is 1.1 µM.

Turning to `CCCCCC[C@@H](C)OC(=O)CC(=O)CC`, the IC50 in data set [1] is above 100 µM.

For `CCCCCC[C@@H](C)OC(=O)CC(=O)CCl`, the concentration for half-maximal inhibition (IC50) in data set [1] turned out to be 2.9 µM; in data set [3], 0.7 µM. The compound also had a Ki in data set [2] of 1.1 µM.

In turn, `CCCCCCCCC(=O)CC(C)=O` returned a half-maximal inhibitory concentration (IC50) in data set [1] above 100 µM. The pKa in data set [4] turned out to be 9.

As to `CCCCCC[C@H](C)OC(=O)CC(C)=O`, the half-maximal inhibitory concentration (IC50) in data set [1] is above 100 µM. In data set [4], this compound displayed a pKa of 10.5.

Consider `CCCCCCCC/C=C\CCCCOC(=O)CC(=O)CBr`, for which the half-maximal inhibitory concentration (IC50) came out at 0.6 µM in data set [1] and 2.5 µM in data set [3]. This compound displayed a Ki in data set [2] of 0.19 µM.

In the case of `CCCCCCCOC(=O)CC(=O)CBr`, the IC50 came out at 1.5 µM in data set [1] and 2.1 µM in data set [5]. Also, the affinity in data set [2], expressed as Ki, was 0.55 µM.

`CCCCCCCC/C=C\CCCCCCCC(=O)CBr`: the figures for the IC50 in data set [1] and in data set [3] were 1 µM and 5.3 µM, respectively. This compound also had a Ki in data set [2] of 0.39 µM.

Turning to `CCCCCCCC/C=C\CCCCCCCC(=O)C(F)(F)F`, the values for the IC50 in data set [1] and in data set [3] were 0.6 µM and 9.9 µM, respectively. This compound also showed a Ki in data set [2] of 0.25 µM.

As to `CCCCCC[C@@H](C)OC(=O)CC(=O)CBr`, the IC50 in data set [1] was 2.6 µM; in data set [5] it was 3.1 µM. The compound also had a Ki in data set [2] of 0.8 µM. Also, the pKa in data set [4] turned out to be 8.5.

In data set [1], `CCCCCC[C@@H](C)OC(=O)CC(=O)CCC` returned an IC50 above 100 µM.

One may read the IC50 as the midpoint of a concentration-inhibition curve. A low value points to inhibition by little substance. By Ki is commonly meant a dissociation constant, usually derived from enzyme kinetics or from competition with a known ligand. Read a high Ki as a looser hold on the target. What is called pKa is the pH at which an ionisable group is half protonated.

Values taken from ChEMBL document CHEMBL1131510, “An endogenous sleep-inducing compound is a novel competitive inhibitor of fatty acid amide hydrolase” (Bioorg Med Chem Lett, 1998).
